Laboratory results reported in ChEMBL document CHEMBL5137122, “The Natural Products Withaferin A and Withanone from the Medicinal Herb Withania somnifera Are Covalent Inhibitors of the SARS-CoV-2 Main Protease” (J Nat Prod, 2022).
Active and inactive are the calls of the source.

Key:
[1] = target: Replicase polyprotein 1ab (Severe acute respiratory syndrome coronavirus 2) (UniProt P0DTD1); experiment: Inhibition of SARS-COV2 main protease mediated cytotoxicity against human A549 cells transfected with pCMV3-2019-nCoV-3CLpro plasmid assessed as increase in cell number measured at 48 hrs in presence of buthionine sulfoximine by Nucblue dye based microscopic analysis
Method in brief: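 Transfected A549 cells were pretreated with 500 µM buthionine sulfoximine. At 20 h post-transfection, compound or E64 (5 µM) was added with 1 mM BSO. After 48 h, cells were stained with NucBlue (Hoechst 33342), imaged and counted, with nontransfected cells handled identically.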

[2] = target: Replicase polyprotein 1ab (Severe acute respiratory syndrome coronavirus 2) (UniProt P0DTD1); experiment: Inhibition of SARS-COV2 main protease mediated cytotoxicity against human A549 cells transfected with pCMV3-2019-nCoV-3CLpro plasmid assessed as increase in cell number at 5 uM measured at 48 hrs by Nucblue dye based microscopic analysis
Method in brief: (§1)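 HepG2 or A549 cells (3×10^5) were lipofected 16 h after seeding with 3 µg pCMV3-2019-nCoV-3CLpro in serum-free DMEM for 8 h, then grown in complete medium for 12 h. Cells were trypsinised and 1×10^4 replated with hygromycin B (200 µg) plus compound or E64 (5 µM) for 48 h. NucBlue (Hoechst 33342) was added for 30 min at 37 °C, then imaging and hemocytometer counts against nontransfected cells.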

[3] = target: Replicase polyprotein 1ab (Severe acute respiratory syndrome coronavirus 2) (UniProt P0DTD1); experiment: Inhibition of SARS-COV2 main protease mediated cytotoxicity against human HepG2 cells transfected with pCMV3-2019-nCoV-3CLpro plasmid assessed as increase in cell number at 5 uM measured at 48 hrs by Nucblue dye based microscopic analysis; method in brief: as §1
[4] = target: Replicase polyprotein 1ab (Severe acute respiratory syndrome coronavirus 2) (UniProt P0DTD1); experiment: Inhibition of recombinant SARS-COV2 main protease expressed in Escherichia coli Rosetta cells at 5 uM using DABCYL-KTSAVLQSGFRKME-EDANS as substrate pre-incubated for 60 mins followed by substarte addition measured at 5 min by FRET-based assay relative to control
Method in brief: (§2)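 Time-course variant of the FRET assay: fixed inhibitor concentration with preincubation times varied (5–120 min, 37 °C) in 50 mM Tris pH 7.4 with 2 µM EDTA. Conditions were 0.5 µM MPro with 5 µM inhibitor, or 0.25 µM MPro with 0.5 µM inhibitor.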

[5] = target: Replicase polyprotein 1ab (Severe acute respiratory syndrome coronavirus 2) (UniProt P0DTD1); experiment: Inhibition of SARS-COV2 main protease mediated cytotoxicity against human HepG2 cells transfected with pCMV3-2019-nCoV-3CLpro plasmid assessed as increase in cell number and measured at 48 hrs by calcien AM staining based microscopic analysis
Method in brief: (§3)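 3-D organoid-like culture: pCMV3-2019-nCoV-3CLpro-transfected or nontransfected HepG2 or A549 cells (3000 cells/µL) were mixed 1:1 with growth factor-reduced Matrigel, with drug-containing medium added at the same time. Viable cells were imaged after calcein AM staining. Organoids were then melted on ice, pelleted, trypsinised and counted by hemocytometer.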

[6] = target: T1, Replicase polyprotein 1ab (Severe acute respiratory syndrome coronavirus 2, UniProt P0DTD1); experiment: Inhibition of recombinant SARS-COV2 main protease expressed in Escherichia coli Rosetta cells using DABCYL-KTSAVLQSGFRKME-EDANS as substrate pre-incubated for 60 mins followed by substarte addition measured at 30 min in presence of GSH by FRET-based assay
Method in brief: (§4)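 FRET assay with purified E. coli-expressed MPro (0.5 µM) in 50 mM Tris pH 7.4 with 2 µM EDTA and no DTT. MPro was preincubated 60 min at 37 °C with a range of inhibitor concentrations, with 5 mM GSH added for line 12. IC50 came from initial rates.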

[7] = target: Replicase polyprotein 1ab (Severe acute respiratory syndrome coronavirus 2) (UniProt P0DTD1); experiment: Binding affinity to recombinant SARS-COV2 main protease expressed in Escherichia coli Rosetta cells at 2 uM measured after 16 hrs by LC-MS analysis based equilibrium dialysis method
Method in brief: (§5)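 Purified His-GST-tagged MPro expressed in E. coli Rosetta and released with HRV3C protease. MPro (30 µg) in 50 mM potassium phosphate pH 7.5 with 2 µM compound was dialysed against the same solution without protein (3.5 kDa cutoff) for 16 h at room temperature. Drug in the dialysate was quantified by LC-MS or LC-MS/MS against a no-protein control. The dialyser contents were then denatured and drug re-measured.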

[8] = target: Replicase polyprotein 1ab (Severe acute respiratory syndrome coronavirus 2) (UniProt P0DTD1); experiment: Inhibition of SARS-COV2 main protease mediated cytotoxicity against human A549 cells transfected with pCMV3-2019-nCoV-3CLpro plasmid assessed as increase in cell number and measured at 48 hrs by calcien AM staining based microscopic analysis; method in brief: as §3
[9] = target: Replicase polyprotein 1ab (Severe acute respiratory syndrome coronavirus 2) (UniProt P0DTD1); experiment: Inhibition of SARS-COV2 main protease mediated cytotoxicity against human A549 cells transfected with pCMV3-2019-nCoV-3CLpro plasmid assessed as GSH level measured at 48 hrs in presence of buthionine sulfoximine by Nucblue dye based microscopic analysis; type: cell-based
[10] = target: T1, Replicase polyprotein 1ab; experiment: Inhibition of recombinant SARS-COV2 main protease expressed in Escherichia coli Rosetta cells using DABCYL-KTSAVLQSGFRKME-EDANS as substrate pre-incubated for 60 mins followed by substarte addition by FRET-based assay; method in brief: as §4
[11] = target: Replicase polyprotein 1ab (Severe acute respiratory syndrome coronavirus 2) (UniProt P0DTD1); experiment: Inhibition of recombinant SARS-COV2 main protease expressed in Escherichia coli Rosetta cells at 0.5 uM using DABCYL-KTSAVLQSGFRKME-EDANS as substrate pre-incubated for 60 mins followed by substarte addition and measured at 30 min by FRET-based assay relative to control; method in brief: as §2
[12] = target: Replicase polyprotein 1ab (Severe acute respiratory syndrome coronavirus 2) (UniProt P0DTD1); experiment: Binding affinity to recombinant SARS-COV2 main protease expressed in Escherichia coli Rosetta cells at 2 uM measured after 16 hrs by LC-MSMS analysis based equilibrium dialysis method; method in brief: as §5

Compound	inhibition [1]	inhibition [2]	inhibition [3]	inhibition [4] [%]	inhibition [5]	IC50 [6] [nM]	Activity [7]	inhibition [8]	inhibition [9]	IC50 [10] [nM]	inhibition [11] [%]	Activity [12]
CC(C)C[C@H](NC(=O)[C@H]1O[C@@H]1C(=O)O)C(=O)NCCCCN=C(N)N	Active	Active	Active									
CC1=C(CO)C(=O)O[C@@H]([C@@H](C)[C@H]2CC[C@H]3[C@@H]4C[C@H]5O[C@]56[C@@H](O)C=CC(=O)[C@]6(C)[C@H]4CC[C@]23C)C1 [WITHAFERIN A]	Active	Active	Active	100	Active	630	Active	Active	Active	540	80	
CC1=C(C)C(=O)O[C@@H]([C@@H](C)[C@@]2(O)CC[C@H]3[C@@H]4[C@@H]5O[C@@H]5[C@@]5(O)CC=CC(=O)[C@]5(C)[C@H]4CC[C@@]32C)C1 [WITHANONE]	Active	Active	Active		Active			Active	Active	1800		Active
